ChEMBL document CHEMBL2163294, “2-(N-Benzyl-N-phenylsulfonamido)alkyl amide derivatives as γ-secretase inhibitors” (Bioorg Med Chem Lett, 2012)

Assays:
[1] = Inhibition of gamma-secretase-mediated amyloid beta42 production by GS H4-8 SW1-42 assay
[2] = Drug uptake in Tg2576 mouse brain at 200 umol/kg, po measured at 180 mins; format: ADME, organism-based; details: read-out: Drug uptake
How it was run: (§1)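 Transgenic mice received a single 200 µmol/kg dose. […] Test-compound concentrations in brain and plasma (nM) were measured at the same time point.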

[3] = tested on: Liver; test: Metabolic stability in mouse liver microsomes; format: ADME, Microsome
[4] = Plasma concentration in Tg2576 mouse at 200 umol/kg, po measured at 180 mins; format: ADME, organism-based; how it was run: as §1
[5] = tested on: Mus musculus; test: Antialzheimer activity in Tg2576 mouse assessed as reduction in plasma amyloid-beta40 level at 200 umol/kg, po measured at 180 mins; format: functional; details: 3 h; how it was run: as §1
[6] = tested on: Mus musculus; test: Antialzheimer activity in Tg2576 mouse assessed as reduction in brain amyloid-beta40 level at 200 umol/kg, po measured at 180 mins; format: functional; details: 3 h; how it was run: as §1
[7] = tested on: Liver microsomes; test: Metabolic stability in human liver microsomes; format: ADME, Microsome
[8] = target: Gamma-secretase; test: Inhibition of human gamma-secretase expressed in IMR32 cell membranes using MBPC-125 Swedish as substrate assessed as inhibition of amyloid beta40 production after 2 hrs by ELISA; details: imr-32
[9] = Inhibition of gamma-secretase

Compound | IC50 ([1]; read-out: IC50) | other results
CC(C)C[C@H](C(N)=O)N(Cc1ccc(N(C)C)cc1)S(=O)(=O)c1ccc(Cl)cc1 | 0.27 nM | –
COc1ccc(CN([C@H](CC(C)C)C(N)=O)S(=O)(=O)c2ccc(Cl)cc2)cc1F | 0.15 nM | –
COC[C@H](C(N)=O)N(Cc1ccc(C#N)cc1)S(=O)(=O)c1ccc(Cl)cc1 | 48 nM | –
COc1ccc(CN(CC(N)=O)S(=O)(=O)c2ccc(Cl)cc2)cc1F | 2000 nM | –
CCCC[C@H](C(N)=O)N(Cc1ccc(C#N)cc1)S(=O)(=O)c1ccc(Cl)cc1 | 1 nM | –
CC(C)C[C@H](C(N)=O)N(CCCc1ccccc1)S(=O)(=O)c1ccc(Cl)cc1 | 0.41 nM | –
CC(C)C[C@H](C(N)=O)N(CC1CCCCC1)S(=O)(=O)c1ccc(Cl)cc1 | 0.79 nM | –
N#Cc1ccc(CN([C@H](CC2CC2)C(N)=O)S(=O)(=O)c2ccc(Cl)cc2)cc1 | 0.94 nM | concentration at 3 h [2]: 2800 nM; Stability [3]: 0.17 nmol/min/mg; concentration at 3 h [4]: 8600 nM; inhibition in vivo at 200 µmol/kg [5]: 81%; inhibition in vivo at 200 µmol/kg [6]: 75%; Stability [7]: 0.16 nmol/min/mg
CC(C)C[C@H](C(N)=O)N(CCCCCCN1CCOCC1)S(=O)(=O)c1ccc(Cl)cc1 | 3.5 nM | –
COc1ccc(CN([C@H](CC(C)C)C(N)=O)S(=O)(=O)c2cccc(Cl)c2)cc1F | 7 nM | –
COc1ccc(CN([C@H](CC(C)C)C(N)=O)S(=O)(=O)c2ccc(C(F)(F)F)cc2)cc1F | 0.27 nM | –
CC(C)C[C@H](C(N)=O)N(Cc1ccc(OC(F)(F)F)cc1)S(=O)(=O)c1ccc(Cl)cc1 | 0.69 nM | –
CNC(=O)[C@@H](CC(C)C)N(Cc1ccc(OC)cc1)S(=O)(=O)c1ccc(Cl)cc1 | 380 nM | –
CC(C)C[C@H](C(N)=O)N(CCSC(C)(C)C)S(=O)(=O)c1ccc(Cl)cc1 | 4.2 nM | –
CC(C)C[C@H](C(N)=O)N(CCCCN1CCOCC1)S(=O)(=O)c1ccc(Cl)cc1 | 9.9 nM | –
CC(C)C[C@H](C(N)=O)N(Cc1ccc(C(F)(F)F)cc1)S(=O)(=O)c1ccc(Cl)cc1 | 0.39 nM | –
CC(C)C[C@H](C(N)=O)N(CCCCCCn1ccnc1)S(=O)(=O)c1ccc(Cl)cc1 | 4.9 nM | –
CC(C)C[C@H](C(N)=O)N(Cc1cc(F)cc(F)c1)S(=O)(=O)c1ccc(Cl)cc1 | 0.62 nM | –
CCN([C@H](CC(C)C)C(N)=O)S(=O)(=O)c1ccc(Cl)cc1 | 2.3 nM | –
CC(C)C[C@H](C(N)=O)N(Cc1ccc(F)c(F)c1)S(=O)(=O)c1ccc(Cl)cc1 | 0.44 nM | –
CC(C)(C)C(=O)C[C@H](C(N)=O)N(Cc1ccc(C#N)cc1)S(=O)(=O)c1ccc(Cl)cc1 | 54 nM | –

Compound | IC50 ([1]; read-out: IC50) | other results
CCC[C@H](C(N)=O)N(Cc1ccc(OC)c(F)c1)S(=O)(=O)c1ccc(Cl)cc1 | 0.52 nM | concentration at 3 h [2]: 380 nM; Stability [3]: 0.3 nmol/min/mg; concentration at 3 h [4]: 840 nM; inhibition in vivo at 200 µmol/kg [5]: 41%; inhibition in vivo at 200 µmol/kg [6]: 72%; Stability [7]: 0.3 nmol/min/mg
CCC[C@H](C(N)=O)N(Cc1ccc(C#N)cc1)S(=O)(=O)c1ccc(Cl)cc1 | 2.6 nM | –
CC(C)C[C@H](C(N)=O)N(Cc1ccc(C#N)cc1)S(=O)(=O)c1ccc(F)cc1 | 2.7 nM | –
COc1ccc(CN([C@H](CC(C)C)C(=O)NN)S(=O)(=O)c2ccc(Cl)cc2)cc1 | 53 nM | –
CC(C)C[C@H](C(N)=O)N(Cc1ccc(CCl)cc1)S(=O)(=O)c1ccc(Cl)cc1 | 0.35 nM | –
COc1ccc(CN([C@H](Cc2ccccc2)C(N)=O)S(=O)(=O)c2ccc(Cl)cc2)cc1 | 390 nM | –
NC(=O)[C@@H](CC1CC1)N(Cc1ccc(C(F)(F)F)cc1)S(=O)(=O)c1ccc(Cl)cc1 | 0.68 nM | concentration at 3 h [2]: 6300 nM; Stability [3]: 0.27 nmol/min/mg; concentration at 3 h [4]: 3600 nM; inhibition in vivo at 200 µmol/kg [5]: 65%; inhibition in vivo at 200 µmol/kg [6]: 78%; Stability [7]: 0.23 nmol/min/mg
COc1ccc(CN([C@@H](CC(C)C)C(N)=O)S(=O)(=O)c2ccc(Cl)cc2)cc1 | 315 nM | –
COc1ccc(CN(C(=O)c2ccc(Cl)cc2)[C@H](CC(C)C)C(N)=O)cc1F | – | IC50 [1]: Not Active
CC(C)C[C@H](C(N)=O)N(Cc1ccc(C#N)cc1)S(=O)(=O)c1ccc(Cl)cc1 | 0.67 nM | –
COc1ccc(CN([C@H](CC(C)C)c2nc(C)ns2)S(=O)(=O)c2ccc(Cl)cc2)cc1 | 1200 nM | –
CC(C)C[C@H](C(N)=O)N(Cc1ccc(C(C)C)cc1)S(=O)(=O)c1ccc(Cl)cc1 | 0.58 nM | –
COc1ccc(CN([C@@H](C(N)=O)C(C)C)S(=O)(=O)c2ccc(Cl)cc2)cc1F | 1.4 nM | –
COc1ccc(CN([C@H](CC(C)C)C(=O)N(C)OC)S(=O)(=O)c2ccc(Cl)cc2)cc1 | 160 nM | –
COc1ccc(CN([C@H](CC(C)C)C(N)=O)S(=O)(=O)c2ccc(F)cc2)cc1F | 0.26 nM | –
COc1ccc(CN([C@H](C)C(N)=O)S(=O)(=O)c2ccc(Cl)cc2)cc1F | 5.3 nM | –
COc1ccc(CN([C@@H]2CCCCNC2=O)S(=O)(=O)c2ccc(Cl)cc2)cc1 | – | concentration at 3 h [2]: 2200 nM; Stability [3]: 0.22 nmol/min/mg; concentration at 3 h [4]: 280 nM; inhibition in vivo at 200 µmol/kg [5]: 47%; inhibition in vivo at 200 µmol/kg [6]: 49%; Stability [7]: 0.23 nmol/min/mg
COc1ccc(CN([C@H](CC(C)C)C(=O)NO)S(=O)(=O)c2ccc(Cl)cc2)cc1F | 19 nM | –
CC(C)C[C@H](C(N)=O)N(Cc1ccccc1)S(=O)(=O)c1ccc(Cl)cc1 | 0.35 nM | –
C=CC[C@H](C(N)=O)N(Cc1ccc(OC)c(F)c1)S(=O)(=O)c1ccc(Cl)cc1 | 0.35 nM | –
COc1ccc(CN([C@H](CC(C)C)C(N)=O)S(=O)(=O)c2ccc(Cl)cc2)cc1 | – | IC50 [8]: 0.19 nM

Compound | IC50 ([1]; read-out: IC50) | other results
COc1ccc(CN([C@H](CC(C)C)C(=O)N(C)C)S(=O)(=O)c2ccc(Cl)cc2)cc1 | 1100 nM | –
COc1ccccc1CN([C@H](CC(C)C)C(N)=O)S(=O)(=O)c1ccc(Cl)cc1 | 23 nM | –
COc1cccc(CN([C@H](CC(C)C)C(N)=O)S(=O)(=O)c2ccc(Cl)cc2)c1 | 0.59 nM | –
COc1ccc(CN(C(=O)Nc2ccccc2)[C@H](CC(C)C)C(N)=O)cc1F | 1100 nM | –
Cc1ccc(S(=O)(=O)N(Cc2ccc(C#N)cc2)[C@H](CC(C)C)C(N)=O)cc1 | 2.8 nM | –
CC(C)C[C@H](C(=O)NN)N(Cc1ccc(C(F)(F)F)cc1)S(=O)(=O)c1ccc(Cl)cc1 | 110 nM | –
COc1ccc(CN([C@H](CC(C)C)C(N)=O)S(=O)(=O)c2ccccc2)cc1F | 1.7 nM | –
CC[C@H](C(N)=O)N(Cc1ccc(C#N)cc1)S(=O)(=O)c1ccc(Cl)cc1 | 4.4 nM | –
CC(C)C[C@H](C(N)=O)N(Cc1ccc(C(C)(C)C)cc1)S(=O)(=O)c1ccc(Cl)cc1 | 0.39 nM | –
NC(=O)[C@@H](CCC(F)(F)F)N(Cc1ccc(-c2ncon2)cc1F)S(=O)(=O)c1ccc(Cl)cc1 | – | IC50 [9]: 0.3 nM
CC(C)C[C@H](C(N)=O)N(Cc1ccc(CN(C)C)cc1)S(=O)(=O)c1ccc(Cl)cc1 | 7.7 nM | –
CSCC[C@H](C(N)=O)N(Cc1ccc(C#N)cc1)S(=O)(=O)c1ccc(Cl)cc1 | 19 nM | –
C[S+]([O-])CC[C@H](C(N)=O)N(Cc1ccc(C#N)cc1)S(=O)(=O)c1ccc(Cl)cc1 (stereo not given in full) | 1800 nM | –
CS(=O)(=O)CC[C@H](C(N)=O)N(Cc1ccc(C#N)cc1)S(=O)(=O)c1ccc(Cl)cc1 | 4300 nM | –
COc1ccc(CN([C@H](CC(C)C)c2nc(C)no2)S(=O)(=O)c2ccc(Cl)cc2)cc1 | 2200 nM | –
COc1ccc(CN([C@H](CC(C)C)C(=O)O)S(=O)(=O)c2ccc(Cl)cc2)cc1F | 220 nM | –
CC(C)C[C@H](C(N)=O)N(Cc1ccc(F)cc1)S(=O)(=O)c1ccc(Cl)cc1 | 0.43 nM | –
CC(C)C[C@H](C(N)=O)N(CC1CCN(Cc2ccccc2)CC1)S(=O)(=O)c1ccc(Cl)cc1 | 17 nM | –
COc1ccc(CN([C@H](CC(C)C)C(N)=O)S(=O)(=O)c2ccc(C)cc2)cc1F | 0.45 nM | –
COc1ccc(CN([C@H](CC(C)C)C(N)=O)S(=O)(=O)c2cccc(C)c2)cc1F | 9.2 nM | –
